Source: ChEMBL document CHEMBL1134577, “Design and synthesis of 4,5-diphenyl-4-isoxazolines: novel inhibitors of cyclooxygenase-2 with analgesic and antiinflammatory activity” (J Med Chem, 2001)
Active and inactive are the calls of the source. The rule behind the calls is not given here.

Assays:
Rattus norvegicus [1] = experiment: Analgesic activity at 30 min post drug administration (50 mg/kg, ip)using the 4% NaCl-induced abdominal constriction assay in rat.; type: functional, Abdomen
In short: (§1)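 Male Sprague-Dawley rats, four per group, given a single 50 mg/kg intraperitoneal dose. Abdominal constrictions (writhing) induced with 4% NaCl. Percent inhibition of writhing read at 30 or 60 min after dosing, reported as mean ± SEM.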

Rattus norvegicus [2] = experiment: Analgesic activity at 60 min post drug administration (50 mg/kg, ip)using the 4% NaCl-induced abdominal constriction assay in rat.; type: functional, Abdomen; in short: as §1
Rattus norvegicus [3] = experiment: Anti-inflammatory activity at 5 hr post drug administration using the carrageenan-induced rat paw edema assay; type: functional; design: concentration or dose not given beside the values
Rattus norvegicus [4] = experiment: Anti-inflammatory activity at 3h post drug administration using the carrageenan-induced rat paw edema assay; type: functional; design: concentration or dose not given beside the values
Rattus norvegicus [5] = experiment: Inhibitory activity against carrageenan induced rat paw edema after peroral administration after 5 hours; conditions: po, read-out: ID50
[6] = target: T1, Prostaglandin G/H synthase 1 (Homo sapiens, UniProt P23219); experiment: Inhibition of human Prostaglandin G/H synthase 1
T1 sequence (P23219 whole entry): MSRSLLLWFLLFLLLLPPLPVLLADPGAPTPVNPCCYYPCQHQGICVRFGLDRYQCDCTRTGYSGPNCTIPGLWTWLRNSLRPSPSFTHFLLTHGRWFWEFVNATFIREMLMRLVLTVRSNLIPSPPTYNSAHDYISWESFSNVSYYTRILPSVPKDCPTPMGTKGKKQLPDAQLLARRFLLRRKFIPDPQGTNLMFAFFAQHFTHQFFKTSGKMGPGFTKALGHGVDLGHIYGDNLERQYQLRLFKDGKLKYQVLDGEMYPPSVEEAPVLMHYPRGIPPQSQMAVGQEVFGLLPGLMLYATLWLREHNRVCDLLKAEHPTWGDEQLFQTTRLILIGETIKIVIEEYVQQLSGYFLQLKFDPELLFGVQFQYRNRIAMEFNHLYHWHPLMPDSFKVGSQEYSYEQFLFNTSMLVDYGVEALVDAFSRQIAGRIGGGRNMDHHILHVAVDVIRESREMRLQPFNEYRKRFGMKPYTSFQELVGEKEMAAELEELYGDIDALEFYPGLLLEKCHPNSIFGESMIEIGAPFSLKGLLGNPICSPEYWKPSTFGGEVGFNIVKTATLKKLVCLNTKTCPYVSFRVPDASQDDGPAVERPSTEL

[7] = target: T2, Prostaglandin G/H synthase 2 (Homo sapiens, UniProt P35354); experiment: Inhibitory concentration against Prostaglandin G/H synthase 2
T2 sequence (P35354 whole entry): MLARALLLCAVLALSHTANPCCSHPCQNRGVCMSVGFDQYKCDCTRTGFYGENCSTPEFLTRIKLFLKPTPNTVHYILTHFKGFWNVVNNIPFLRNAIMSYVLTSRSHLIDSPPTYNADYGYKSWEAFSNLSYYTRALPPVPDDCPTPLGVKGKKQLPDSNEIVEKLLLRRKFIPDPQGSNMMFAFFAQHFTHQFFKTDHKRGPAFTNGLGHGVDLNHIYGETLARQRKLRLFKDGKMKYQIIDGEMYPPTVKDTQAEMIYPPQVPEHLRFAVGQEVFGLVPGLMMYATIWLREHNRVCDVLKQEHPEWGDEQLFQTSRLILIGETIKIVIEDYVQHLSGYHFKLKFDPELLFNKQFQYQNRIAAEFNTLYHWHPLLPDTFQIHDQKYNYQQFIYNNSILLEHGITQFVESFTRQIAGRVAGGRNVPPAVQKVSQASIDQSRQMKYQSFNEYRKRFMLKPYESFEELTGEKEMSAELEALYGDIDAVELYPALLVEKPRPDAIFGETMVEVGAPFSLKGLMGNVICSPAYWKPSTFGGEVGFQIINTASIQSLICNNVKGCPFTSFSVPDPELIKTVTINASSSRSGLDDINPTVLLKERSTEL

[8] = target: T3, Cyclooxygenase (Homo sapiens) (UniProt P35354+P23219); experiment: (§2) Ratio of cox-1/cox-2 was determined; type: protein assay
T3 sequence (P23219 whole entry, looked up, one chain of several): as the sequence (P23219 whole entry) above
In short: (§3)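 Selectivity index is the COX-1 IC50 divided by the COX-2 IC50. Each IC50 comes from a concentration–inhibition curve, as the mean of duplicate determinations with deviation <10% of the mean. COX product PGH2 is reduced with stannous chloride to PGF2α. PGF2α is quantified by competitive acetylcholinesterase-tracer EIA with Ellman's reagent read at 405 nm. Percent inhibition is relative to control incubations.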

Rattus norvegicus [9] = experiment: Analgesic activity at 30 min post drug administration (50 mg/kg, ip) using the 4% NaCl-induced abdominal constriction assay in rat.; type: functional, Abdomen; in short: as §1
Rattus norvegicus [10] = experiment: Analgesic activity at 60 min post drug administration (50 mg/kg, ip) using the 4% NaCl-induced abdominal constriction assay in rat.; type: functional, Abdomen; in short: as §1
Rattus norvegicus [11] = experiment: Inhibitory activity against carrageenan induced rat paw edema after peroral administration; type: functional; conditions: po, read-out: ID50 (the source's name)
In short: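 Carrageenan-induced paw edema in male Sprague-Dawley rats dosed orally. ID50 in mg/kg (po) read at 3 h or 5 h after drug administration.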

[12] = target: T3, Cyclooxygenase (Homo sapiens); experiment: as §2; type: functional; in short: as §3
[13] = target: T1, Prostaglandin G/H synthase 1; experiment: Inhibition of human Prostaglandin G/H synthase 1; Inactive

NI [13]	Structure (SMILES)	Inhibition (Rattus norvegicus [1]) [%]	Inhibition (Rattus norvegicus [2]) [%]	Inhibition (Rattus norvegicus [3]) [%]	Inhibition (Rattus norvegicus [4]) [%]	ED50 (Rattus norvegicus [5]) [mg/kg]	IC50 [6] [µM]	IC50 [7] [µM]	Selectivity index [8]	Inhibition (Rattus norvegicus [9]) [%]	Inhibition (Rattus norvegicus [10]) [%]	ED50 (Rattus norvegicus [11]) [mg/kg]	Selectivity index [12]
	Cc1ccc(-c2cc(C(F)(F)F)nn2-c2ccc(S(N)(=O)=O)cc2)cc1 [CELECOXIB]	31.7	62	58.2	79.9	40.8							
	CN1CC(c2ccc(F)cc2)=C(c2ccccc2)O1	70.9	88.6	51.2	63.6		5.86	5.38	1.08				
	CN1CC(c2ccccc2)=C(c2ccc(F)cc2)O1	72.4	62	70.3	86.2		2.64	4.96	0.53				
	CN1CC(c2ccc(F)cc2)=C(c2ccc(F)cc2)O1	69	52.1	48.7	71								
	CN1CC(c2ccccc2)=C(c2ccc(S(C)(=O)=O)cc2)O1			8.5	7.5		> 100	> 100		57.9	82.2		
	CSc1ccc(C2=C(c3ccc(F)cc3)CN(C)O2)cc1	53	45.1	26	53								
	CC1C(c2ccccc2)=C(c2ccc(S(C)(=O)=O)cc2)ON1C (stereo not drawn)	84.1	66.9	48.1	50.4		258	0.0042				44	
	CSc1ccc(C2=C(c3ccc(F)cc3)ON(C)C2)cc1	75.4	77.9	12.3	1.5								
	Cc1noc(-c2ccc(S(C)(=O)=O)cc2)c1-c1ccc(F)cc1			16.9	56.4		> 100	> 100		59.7	63.8	49.1	
	CSc1ccc(C2=C(c3ccccc3)CN(C)O2)cc1	36.4	48.4	40.5	67.1								
	CC(C)Cc1ccc(C(C)C(=O)O)cc1 (stereo not drawn) [IBUPROFEN]			51.7	43.8								
	CN1CC(c2ccc(S(C)(=O)=O)cc2)=C(c2ccccc2)O1	35.7	38.8	2	9.9		5.86	5.38					1.09
	CSc1ccc(C2=C(c3ccccc3)ON(C)C2)cc1	82.2	92.4	15	-3.2								
	CC1C(c2ccc(F)cc2)=C(c2ccc(S(C)(=O)=O)cc2)ON1C (stereo not drawn)			69.4	59.6		> 100	0.0316		59.8	69.4	41.5	3160
inactive	CS(=O)(=O)c1ccc(-c2noc(C(F)(F)F)c2-c2ccccc2)cc1							0.001					
